Laboratory results: ChEMBL document CHEMBL2169879, “Design and synthesis of inhibitors of Plasmodium falciparum N-myristoyltransferase, a promising target for antimalarial drug discovery” (J Med Chem, 2012)

Key:
[1] = biological target: T1, Glycylpeptide N-tetradecanoyltransferase (Plasmodium falciparum (isolate 3D7), UniProt Q8ILW6); assay: Inhibition of Plasmodium falciparum N-myristoyltransferase using [3H]-myristoyl-CoA and GLYVSRLFNRLFQKK(Biotin)-NH2 as substrate after 30 mins scintillation proximity assay
T1 sequence (Q8ILW6 whole entry): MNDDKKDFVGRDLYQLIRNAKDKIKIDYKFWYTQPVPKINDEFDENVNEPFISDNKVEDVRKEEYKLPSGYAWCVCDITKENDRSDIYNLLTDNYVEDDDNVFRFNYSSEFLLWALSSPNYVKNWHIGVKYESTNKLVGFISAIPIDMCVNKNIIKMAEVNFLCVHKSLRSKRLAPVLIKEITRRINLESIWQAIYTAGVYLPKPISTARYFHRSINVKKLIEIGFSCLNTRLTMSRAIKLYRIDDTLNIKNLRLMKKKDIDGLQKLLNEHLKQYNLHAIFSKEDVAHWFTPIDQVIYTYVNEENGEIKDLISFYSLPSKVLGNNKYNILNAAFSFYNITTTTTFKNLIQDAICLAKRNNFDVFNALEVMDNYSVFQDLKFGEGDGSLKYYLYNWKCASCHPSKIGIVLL

[2] = biological target: T2, Glycylpeptide N-tetradecanoyltransferase 1 (Homo sapiens, UniProt P30419); assay: Inhibition of human N-myristoyltransferase using [3H]-myristoyl-CoA and GLYVSRLFNRLFQKK(Biotin)-NH2 as substrate after 30 mins scintillation proximity assay
T2 sequence (P30419 whole entry): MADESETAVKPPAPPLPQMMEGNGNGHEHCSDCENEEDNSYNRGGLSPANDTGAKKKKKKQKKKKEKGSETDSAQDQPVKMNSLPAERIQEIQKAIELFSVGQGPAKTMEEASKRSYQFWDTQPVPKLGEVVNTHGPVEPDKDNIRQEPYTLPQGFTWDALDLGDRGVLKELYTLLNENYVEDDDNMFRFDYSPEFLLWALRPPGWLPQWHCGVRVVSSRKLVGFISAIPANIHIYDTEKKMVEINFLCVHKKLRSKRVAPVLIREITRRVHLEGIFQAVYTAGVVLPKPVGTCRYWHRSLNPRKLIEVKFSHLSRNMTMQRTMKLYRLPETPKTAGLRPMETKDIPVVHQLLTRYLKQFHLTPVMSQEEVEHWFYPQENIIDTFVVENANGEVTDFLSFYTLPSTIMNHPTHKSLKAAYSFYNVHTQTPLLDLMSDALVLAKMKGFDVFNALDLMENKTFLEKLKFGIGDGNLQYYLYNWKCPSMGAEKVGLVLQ

[3] = Selectivity index, ratio of IC50 for human N-myristoyltransferase to IC50 for Plasmodium falciparum N-myristoyltransferase
Procedure, shortened: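 Buffer was 30 mM Tris pH 7.4 with 4% DMSO; 30 min at 37 °C. Reaction stopped with streptavidin beads at pH 4. […] Ratio is IC50(HsNMT1)/IC50(PfNMT).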

Plasmodium falciparum = assay: Antiplasmodial activity against trophozoite-stage of Plasmodium falciparum 3D7 after 48 hrs by FACS analysis; assay type: functional, organism-based; details: 3D7, 48 h
Procedure, shortened: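 Synchronous late-trophozoite 3D7 cultures at 1% parasitemia and 2% hematocrit with 0.5% DMSO, exposed to inhibitor from 10 μM down to 0.31 μM for a 48 h cycle at 37 °C. Aliquots stained with diluted hydroethidine for 20 min at 37 °C, then parasitemia read by flow cytometry. Untreated parasites and uninfected RBCs served as controls. EC50 from nonlinear regression, triplicate wells.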

[4] = Inhibition of Plasmodium vivax wild type N-myristoyltransferase using [3H]-myristoyl-CoA and GLYVSRLFNRLFQKK(Biotin)-NH2 as substrate after 30 mins scintillation proximity assay
[5] = biological target: Glycylpeptide N-tetradecanoyltransferase (Plasmodium vivax (strain Salvador I), UniProt A5K1A2, Y211A); assay: Inhibition of Plasmodium vivax […] N-myristoyltransferase Y211A mutant using [3H]-myristoyl-CoA and GLYVSRLFNRLFQKK(Biotin)-NH2 as substrate after 30 mins scintillation proximity assay
Procedure, shortened: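 Purified NMT per 100 µL well: PfNMT 9.4 ng, PvNMT 4.8 ng, PvNMT Y211A 19.2 ng. Each well also held 62.5 nM [3H]-myristoyl-CoA and 500 nM biotinylated peptide in pH 7.4 Tris buffer with 4% DMSO. Incubation ran 30 min at 37°C. Reactions were stopped with streptavidin beads at pH 4 and counted after overnight settling. Inhibitor ranged 500 µM–2 nM. IC50 came from nonlinear regression, in duplicate.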

[6] = biological target: Glycylpeptide N-tetradecanoyltransferase 1 (Homo sapiens, UniProt P30419, Y296A); assay: Inhibition of human N-myristoyltransferase Y296A mutant using [3H]-myristoyl-CoA and GLYVSRLFNRLFQKK(Biotin)-NH2 as substrate after 30 mins scintillation proximity assay
Glycylpeptide N-tetradecanoyltransferase 1 (Homo sapiens, UniProt P30419, Y296A), sequence (P30419 whole entry Y296A): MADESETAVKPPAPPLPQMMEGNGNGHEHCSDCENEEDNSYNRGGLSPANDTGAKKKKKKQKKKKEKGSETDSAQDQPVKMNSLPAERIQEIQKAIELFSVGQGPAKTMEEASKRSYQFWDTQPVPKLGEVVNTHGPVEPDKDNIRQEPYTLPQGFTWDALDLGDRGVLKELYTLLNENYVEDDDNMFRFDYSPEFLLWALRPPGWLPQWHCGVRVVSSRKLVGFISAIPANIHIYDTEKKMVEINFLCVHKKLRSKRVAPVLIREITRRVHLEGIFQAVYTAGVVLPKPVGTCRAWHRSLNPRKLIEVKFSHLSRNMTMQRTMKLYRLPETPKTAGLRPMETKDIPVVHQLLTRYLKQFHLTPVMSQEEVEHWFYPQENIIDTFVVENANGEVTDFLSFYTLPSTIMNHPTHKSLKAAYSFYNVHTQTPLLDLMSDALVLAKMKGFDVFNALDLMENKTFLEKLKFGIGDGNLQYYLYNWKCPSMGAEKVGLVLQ

Glycylpeptide N-tetradecanoyltransferase (Plasmodium vivax (strain Salvador I), UniProt A5K1A2, Y211A), sequence (A5K1A2 whole entry Y211A): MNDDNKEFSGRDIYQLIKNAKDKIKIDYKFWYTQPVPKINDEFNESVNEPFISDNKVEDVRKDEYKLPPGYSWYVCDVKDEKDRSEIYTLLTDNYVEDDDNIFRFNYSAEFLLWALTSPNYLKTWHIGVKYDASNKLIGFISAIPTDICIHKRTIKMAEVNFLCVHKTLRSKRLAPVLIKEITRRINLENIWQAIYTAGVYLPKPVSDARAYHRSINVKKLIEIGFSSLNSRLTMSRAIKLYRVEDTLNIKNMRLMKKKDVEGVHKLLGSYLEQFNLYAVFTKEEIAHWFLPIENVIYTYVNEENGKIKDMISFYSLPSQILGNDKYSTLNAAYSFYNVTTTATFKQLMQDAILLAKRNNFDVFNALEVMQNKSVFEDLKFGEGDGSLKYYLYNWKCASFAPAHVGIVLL

| Structure (SMILES) | IC50 [1] [µM] | Ratio IC50 [3] | EC50 (Plasmodium falciparum) [µM] | also measured |
| --- | --- | --- | --- | --- |
| Cc1c(C(=O)OCC2CCCCC2)oc2cccc(OC3CCNCC3)c12 | 9.7 |  |  |  |
| O=S(=O)(Cc1ccccc1)c1cc2c(OC3CCNCC3)cccc2o1 | > 200 |  |  |  |
| Cc1c(C(=O)NCc2ccccc2)oc2cccc(OC3CCNCC3)c12 | 13 |  |  |  |
| CCOC(=O)c1oc2cccc(OCCCNCc3cccnc3)c2c1C | 51 |  |  | IC50 [2]: > 1000 µM |
| Cc1c(-c2nc(-c3ccccc3)no2)oc2cccc(OC3CCNCC3)c12 | 17.9 | > 12 |  |  |
| Cc1c(-c2nc(Cc3ccccc3)no2)oc2cccc(OC3CCNCC3)c12 |  |  | 2.1 | IC50 [4]: 6.2 µM; IC50 [5]: 16.6 µM |
| Cc1c(C(=O)OCCc2ccccc2)oc2cccc(OC3CCNCC3)c12 | 4.1 |  |  |  |
| Cc1c(C(=O)OCCCc2ccccc2)oc2cccc(OC3CCNCC3)c12 | 36.2 |  |  |  |
| Cc1c(COCc2ccccc2)oc2cccc(OC3CCNCC3)c12 | 7.1 | 14 | 4.5 |  |
| Cc1c(C(=O)OCc2cccc3ccccc23)oc2cccc(OC3CCNCC3)c12 | 1.4 |  |  |  |
| Cc1c(C(=O)CCc2ccccc2)oc2cccc(OC3CCNCC3)c12 |  | > 20 | 4 |  |
| Cc1c(/C=C\c2ccccc2)oc2cccc(OC3CCNCC3)c12 | 72 |  |  |  |
| Cc1c(C(=O)NC2CCCCC2)oc2cccc(OC3CCNCC3)c12 | > 100 |  |  |  |
| Cc1c(COc2ccccc2)oc2cccc(OC3CCNCC3)c12 | 6.6 | > 16 |  |  |
| Cc1c(CCc2ccccc2)oc2cccc(OC3CCNCC3)c12 | 131 |  |  |  |
| Cc1c(C(=O)OCc2ccccc2)oc2cccc(OC3CCNCC3)c12 | 0.27 | > 400 | 1.2 | IC50 [2]: > 100 µM |
| Cc1c(C(=O)NCc2cccc3ccccc23)oc2cccc(OC3CCNCC3)c12 |  | 28 | 2.4 |  |
| Cc1c(C(=O)NC(C)C)oc2cccc(OC3CCNCC3)c12 | > 200 |  |  |  |
| Cc1c(C(=O)/C=C/c2ccccc2)oc2cccc(OC3CCNCC3)c12 | 3.5 | 14 | 2.5 |  |
| Cc1c(C(=O)c2ccccc2)oc2cccc(OC3CCNCC3)c12 | 22 | > 5 | 5.3 |  |
| Cc1c(/C=C/c2ccccc2)oc2cccc(OC3CCNCC3)c12 | 26.1 | > 10 |  |  |
| Cc1c(C(=O)Nc2ccccc2)oc2cccc(OC3CCNCC3)c12 | 28.8 | > 10 | 5.3 |  |
| CCOC(=O)c1oc2cccc(OC3CCNCC3)c2c1C | 16.5 |  | 15 | IC50 [2]: > 200 µM |
| CCCCc1c(C)nc2ccc(OC)cc2c1SCCC#N |  |  |  | IC50 [4]: 32.7 µM; IC50 [5]: 150 µM |
| c1ccc(CSc2cc3c(OC4CCNCC4)cccc3o2)cc1 | 38.2 |  |  |  |
| COc1cccc(COC(=O)c2oc3cccc(OC4CCNCC4)c3c2C)c1 |  |  |  | IC50 [2]: 45 µM; IC50 [6]: 10 µM; IC50 [5]: 2.7 µM |
| Cc1c(C(=O)Oc2ccccc2)oc2cccc(OC3CCNCC3)c12 | 24.4 | > 20 | 10 |  |
